Measurements from ChEMBL document CHEMBL3808293, “Antiproliferative activity and apoptosis inducing effects of nitric oxide donating derivatives of evodiamine” (Bioorg Med Chem, 2016).
Activity calls are given as the source filed them. The rule behind the calls is not given here.

Experiments:
[1] = tested on: BGC-823; test: Induction of NO release in human BGC823 cells at 100 uM incubated for 1 hr by Griess assay; assay type: functional
Outline: (§1)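 Cells exposed to 100 μM compound; the methods give 150 min, the results text 1 h. Cell lysates mixed with Griess reagent 10 min at 37 °C, absorbance read at 540 nm. Nitrite quantified against a sodium nitrite standard curve; 0.4% DMSO-treated cells gave background. Mean ± SD of three independent experiments.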

[2] = tested on: Bel-7402; test: Induction of NO release in human Bel7402 cells at 100 uM incubated for 1 hr by Griess assay; assay type: functional; outline: as §1
[3] = tested on: L02; test: Induction of NO release in human L02 cells at 100 uM incubated for 1 hr by Griess assay; assay type: functional; outline: as §1
[4] = Antiproliferative activity against human BGC823 cells after 72 hrs by MTT assay; assay type: functional, cell-based; conditions: BGC-823, 72 h
Outline: (§2)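 Cells pre-incubated 24 h at 37 °C, 5% CO2, then exposed to compounds for 72 h. MTT (5 mg/mL solution) added for a further 4 h, formazan dissolved in DMSO, OD read at 570 nm. Negative reference 0.1% DMSO; evodiamine and 5-Fu as positive references. IC50 is the concentration inhibiting 50% of growth; mean ± SD of three independent experiments.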

[5] = tested on: A549; test: Antiproliferative activity against human A549 cells after 72 hrs by MTT assay; assay type: functional, cell-based; conditions: A549, 72 h; outline: as §2
[6] = Antiproliferative activity against human Bel7402 cells after 72 hrs by MTT assay; assay type: functional, cell-based; conditions: Bel-7402, 72 h; outline: as §2
[7] = Antiproliferative activity against human L02 cells after 72 hrs by MTT assay; assay type: cell-based; conditions: L02, 72 h; outline: as §2
[8] = Cell cycle arrest in human Bel7402 cells assessed as accumulation at G1 phase at 1 uM after 24 hrs by propidium iodide staining based flow cytometry (reference value: 43.13%); assay type: functional; conditions: Bel-7402
[9] = Cell cycle arrest in human Bel7402 cells assessed as accumulation at G1 phase at 2 uM after 24 hrs by propidium iodide staining based flow cytometry (reference value: 43.13%); assay type: functional; conditions: Bel-7402
[10] = Cell cycle arrest in human Bel7402 cells assessed as accumulation at G1 phase at 3 uM after 24 hrs by propidium iodide staining based flow cytometry (reference value: 43.13%); assay type: functional; conditions: Bel-7402
[11] = Cell cycle arrest in human Bel7402 cells assessed as accumulation at S phase at 1 uM after 24 hrs by propidium iodide staining based flow cytometry (reference value: 33.7%); assay type: functional; conditions: Bel-7402
[12] = Cell cycle arrest in human Bel7402 cells assessed as accumulation at S phase at 2 uM after 24 hrs by propidium iodide staining based flow cytometry (reference value: 33.7%); assay type: functional; conditions: Bel-7402
[13] = Cell cycle arrest in human Bel7402 cells assessed as accumulation at S phase at 3 uM after 24 hrs by propidium iodide staining based flow cytometry (reference value: 33.7%); assay type: functional; conditions: Bel-7402
[14] = Cell cycle arrest in human Bel7402 cells assessed as accumulation at G2 phase at 1 uM after 24 hrs by propidium iodide staining based flow cytometry (reference value: 23.17%); assay type: functional; conditions: Bel-7402
[15] = Cell cycle arrest in human Bel7402 cells assessed as accumulation at G2 phase at 2 uM after 24 hrs by propidium iodide staining based flow cytometry (reference value: 23.17%); assay type: functional; conditions: Bel-7402
[16] = Cell cycle arrest in human Bel7402 cells assessed as accumulation at G2 phase at 3 uM after 24 hrs by propidium iodide staining based flow cytometry (reference value: 23.17%); assay type: functional; conditions: Bel-7402
[17] = tested on: Bel-7402; test: Induction of mitochondrial membrane depolarization in human Bel7402 cells at 1 uM after 72 hrs by JC-1 staining based flow cytometry (reference value: 4.26%); assay type: functional
[18] = tested on: Bel-7402; test: Induction of apoptosis in human Bel7402 cells assessed as live cells at 1 uM after 72 hrs by Annexin V-FITC/propidium iodide staining based flow cytometry (reference value: 88.31%); assay type: functional
[19] = tested on: Bel-7402; test: Induction of apoptosis in human Bel7402 cells assessed as live cells at 2 uM after 72 hrs by Annexin V-FITC/propidium iodide staining based flow cytometry (reference value: 88.31%); assay type: functional
[20] = tested on: Bel-7402; test: Induction of apoptosis in human Bel7402 cells assessed as live cells at 3 uM after 72 hrs by Annexin V-FITC/propidium iodide staining based flow cytometry (reference value: 88.31%); assay type: functional
[21] = tested on: Bel-7402; test: Induction of apoptosis in human Bel7402 cells assessed as early apoptotic cells at 1 uM after 72 hrs by Annexin V-FITC/propidium iodide staining based flow cytometry (reference value: 6.66%); assay type: functional
[22] = tested on: Bel-7402; test: Induction of apoptosis in human Bel7402 cells assessed as early apoptotic cells at 2 uM after 72 hrs by Annexin V-FITC/propidium iodide staining based flow cytometry (reference value: 6.66%); assay type: functional
[23] = tested on: Bel-7402; test: Induction of apoptosis in human Bel7402 cells assessed as early apoptotic cells at 3 uM after 72 hrs by Annexin V-FITC/propidium iodide staining based flow cytometry (reference value: 6.66%); assay type: functional
[24] = tested on: Bel-7402; test: Induction of apoptosis in human Bel7402 cells assessed as late apoptotic cells at 1 uM after 72 hrs by Annexin V-FITC/propidium iodide staining based flow cytometry (reference value: 2.55%); assay type: functional
[25] = tested on: Bel-7402; test: Induction of apoptosis in human Bel7402 cells assessed as late apoptotic cells at 2 uM after 72 hrs by Annexin V-FITC/propidium iodide staining based flow cytometry (reference value: 2.55%); assay type: functional
[26] = tested on: Bel-7402; test: Induction of apoptosis in human Bel7402 cells assessed as late apoptotic cells at 3 uM after 72 hrs by Annexin V-FITC/propidium iodide staining based flow cytometry (reference value: 2.55%); assay type: functional
[27] = tested on: Bel-7402; test: Induction of apoptosis in human Bel7402 cells assessed as necrotic cells at 1 uM after 72 hrs by Annexin V-FITC/propidium iodide staining based flow cytometry (reference value: 2.48%); assay type: functional
[28] = tested on: Bel-7402; test: Induction of apoptosis in human Bel7402 cells assessed as necrotic cells at 2 uM after 72 hrs by Annexin V-FITC/propidium iodide staining based flow cytometry (reference value: 2.48%); assay type: functional
[29] = tested on: Bel-7402; test: Induction of apoptosis in human Bel7402 cells assessed as necrotic cells at 3 uM after 72 hrs by Annexin V-FITC/propidium iodide staining based flow cytometry (reference value: 2.48%); assay type: functional
[30] = tested on: Bel-7402; test: Induction of apoptosis in human Bel7402 cells after 72 hrs by Annexin V-FITC/propidium iodide staining based flow cytometry; assay type: functional, cell-based
[31] = tested on: Bel-7402; test: Induction of mitochondrial membrane depolarization in human Bel7402 cells at 2 uM after 72 hrs by JC-1 staining based flow cytometry (reference value: 4.26%); assay type: functional
[32] = tested on: Bel-7402; test: Induction of mitochondrial membrane depolarization in human Bel7402 cells at 3 uM after 72 hrs by JC-1 staining based flow cytometry (reference value: 4.26%); assay type: functional
[33] = tested on: Bel-7402; test: Induction of mitochondrial membrane depolarization in human Bel7402 cells after 72 hrs by JC-1 staining based flow cytometry; assay type: functional, cell-based
[34] = Induction of apoptosis in human Bel7402 cells assessed as upregulation of Bax expression at 1 to 3 uM after 72 hrs by Western blot analysis; assay type: functional, cell-based; conditions: Bel-7402
Outline: (§3)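 Bel-7402 cells exposed to different doses for 72 h, lysed, and protein content determined. Lysates separated on 10% SDS-PAGE and transferred to nitrocellulose. Membranes probed with monoclonal primary antibodies, then HRP-conjugated secondary antibodies, with ECL detection.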

[35] = tested on: Bel-7402; test: Induction of apoptosis in human Bel7402 cells assessed as increase in caspase-3 expression at 1 to 3 uM after 72 hrs by Western blot analysis; assay type: functional, cell-based; outline: as §3
[36] = tested on: Bel-7402; test: Induction of apoptosis in human Bel7402 cells assessed as increase in caspase-8 expression at 1 to 3 uM after 72 hrs by Western blot analysis; assay type: functional, cell-based; outline: as §3
[37] = tested on: Bel-7402; test: Induction of apoptosis in human Bel7402 cells assessed as increase in caspase-9 expression at 1 to 3 uM after 72 hrs by Western blot analysis; assay type: functional, cell-based; outline: as §3
[38] = Induction of apoptosis in human Bel7402 cells assessed as upregulation of FAS protein expression at 1 to 3 uM after 72 hrs by Western blot analysis; assay type: functional, cell-based; conditions: Bel-7402; outline: as §3
[39] = tested on: Bel-7402; test: Induction of apoptosis in human Bel7402 cells assessed as increase in cytochrome-C level at 1 to 3 uM after 72 hrs by Western blot analysis; assay type: functional, cell-based; outline: as §3
[40] = tested on: Bel-7402; test: Induction of apoptosis in human Bel7402 cells assessed as down regulation of Bcl-2 expression at 1 to 3 uM after 72 hrs by Western blot analysis; assay type: functional, cell-based; outline: as §3

Compound: CN1c2ccccc2C(=O)N2CCc3c(n(CCCOc4no[n+]([O-])c4S(=O)(=O)c4ccccc4)c4ccccc34)C21 (centres undefined)
- Activity [1]: 83.6 µM
- Activity [2]: 83.1 µM
- Activity [3]: 16.4 µM
- IC50 [4]: 80 nM
- IC50 [5]: 5.85 µM
- IC50 [6]: 6.21 µM
- IC50 [7]: 2.35 µM

Compound: CN1c2ccccc2C(=O)N2CCc3c(n(CCCO[N+](=O)[O-])c4ccccc34)C21 (centres undefined)
- Activity [1]: 83.8 µM
- Activity [2]: 78.5 µM
- Activity [3]: 19.4 µM
- IC50 [4]: > 100000 nM
- IC50 [5]: > 100 µM
- IC50 [6]: 12.8 µM
- IC50 [7]: > 100 µM

Compound: CN1c2ccccc2C(=O)N2CCc3c(n(CCCOC(=O)CCC(=O)OCCOc4no[n+]([O-])c4S(=O)(=O)c4ccccc4)c4ccccc34)C21 (centres undefined)
- Activity [1]: 97.6 µM
- Activity [2]: 97 µM
- Activity [3]: 18 µM
- IC50 [4]: 60 nM
- IC50 [5]: 5.32 µM
- IC50 [6]: 4.65 µM
- IC50 [7]: 6.38 µM

Compound: CN1c2ccccc2C(=O)N2CCc3c([nH]c4ccccc34)C21 (centres undefined)
- IC50 [4]: 1160 nM
- IC50 [5]: 0.98 µM
- IC50 [6]: 1.23 µM
- IC50 [7]: 0.34 µM

Compound: CN1c2ccccc2C(=O)N2CCc3c(n(CCCCCCOc4no[n+]([O-])c4S(=O)(=O)c4ccccc4)c4ccccc34)C21 (centres undefined)
- Activity [1]: 87.3 µM
- Activity [2]: 82.2 µM
- Activity [3]: 26 µM
- IC50 [4]: 70 nM
- IC50 [5]: 2.31 µM
- IC50 [6]: 2.1 µM
- IC50 [7]: > 100 µM
- Activity [8]: 44.9%
- Activity [9]: 42.6%
- Activity [10]: 42.6%
- Activity [11]: 39.3%
- Activity [12]: 47.3%
- Activity [13]: 51.5%
- Activity [14]: 15.7%
- Activity [15]: 10%
- Activity [16]: 5.9%
- Activity [17]: 13.5%
- Activity [18]: 77.63%
- Activity [19]: 58.88%
- Activity [20]: 40.74%
- Activity [21]: 15.92%
- Activity [22]: 20.98%
- Activity [23]: 24.37%
- Activity [24]: 3.71%
- Activity [25]: 15.4%
- Activity [26]: 28.2%
- Activity [27]: 2.73%
- Activity [28]: 4.74%
- Activity [29]: 6.69%
- Activity [30]: Dose-dependent effect
- Activity [31]: 26.57%
- Activity [32]: 44.37%
- Activity [33]: Dose-dependent effect
- Activity [34]: Active
- Activity [35]: Active
- Activity [36]: Active
- Activity [37]: Active
- Activity [38]: Active
- Activity [39]: Active
- Activity [40]: Active

Compound: CN1c2ccccc2C(=O)N2CCc3c(n(CCCCCCO[N+](=O)[O-])c4ccccc34)C21 (centres undefined)
- Activity [1]: 100 µM
- Activity [2]: 104 µM
- Activity [3]: 16.4 µM
- IC50 [4]: > 100000 nM
- IC50 [5]: > 100 µM
- IC50 [6]: 28.8 µM
- IC50 [7]: > 100 µM

Compound: O=C(O)CCC(=O)OCCOc1no[n+]([O-])c1S(=O)(=O)c1ccccc1
- IC50 [4]: 18000 nM
- IC50 [5]: 27.9 µM
- IC50 [6]: 21.4 µM
- IC50 [7]: 38.7 µM

Compound: COC(=O)CCC(=O)OCCOc1no[n+]([O-])c1S(=O)(=O)c1ccccc1
- IC50 [4]: 21400 nM
- IC50 [5]: 24.7 µM
- IC50 [6]: 27.9 µM
- IC50 [7]: 43.3 µM

Compound: CN1c2ccccc2C(=O)N2CCc3c(n(CCOC(=O)CCC(=O)OCCOc4no[n+]([O-])c4S(=O)(=O)c4ccccc4)c4ccccc34)C21 (centres undefined)
- Activity [1]: 93.5 µM
- Activity [2]: 88.7 µM
- Activity [3]: 6.59 µM
- IC50 [4]: 20 nM
- IC50 [5]: 3.04 µM
- IC50 [6]: 1.54 µM
- IC50 [7]: 17.1 µM

Compound: CN1c2ccccc2C(=O)N2CCc3c(n(CCOc4no[n+]([O-])c4S(=O)(=O)c4ccccc4)c4ccccc34)C21 (centres undefined)
- Activity [1]: 78.8 µM
- Activity [2]: 77.5 µM
- Activity [3]: 18.5 µM
- IC50 [4]: 20 nM
- IC50 [5]: 0.23 µM
- IC50 [6]: 0.55 µM
- IC50 [7]: 0.02 µM
